Rows were chosen to be rich in hits. Some 2% of all compounds tested hit in one or more screens of this group.
GPR7 antagonist = GPR7 receptor antagonists, primary screen, cell-based, fluorescence, single concentration | GPR7-expressing cells, fluorescence antagonist assay | inhibition, % at 4.4 µM | 290,000 compounds, 1.1% hits | AID 1861, 2009; in the data active = inhibition above about 16%, passing the limit was not always enough;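 note: cells stimulated with the agonist NPW; 0% = agonist with vehicle and 100% = vehicle without agonist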
ZTA DNA inh = blocks Epstein-Barr virus ZTA, an EBNA-1 counter-screen | inhibition, % at 11 µM | 320,000 compounds, 0.15% hits | ZTA-DNA binding, fluorescence polarization | P03206 | AID 2234; in the data active = inhibition above about 33%
Target sequence (P03206 whole entry, looked up): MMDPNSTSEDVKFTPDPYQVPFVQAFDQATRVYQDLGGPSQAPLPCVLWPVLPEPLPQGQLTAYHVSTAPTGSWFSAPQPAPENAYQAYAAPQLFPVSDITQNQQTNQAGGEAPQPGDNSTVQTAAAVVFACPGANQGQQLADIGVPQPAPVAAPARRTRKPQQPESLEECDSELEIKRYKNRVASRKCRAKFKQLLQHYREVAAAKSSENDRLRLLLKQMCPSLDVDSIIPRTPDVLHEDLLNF
NS3 helicase inh = inhibitors of HCV NS3 helicase, primary screen, biochemical, Cy5 molecular beacon fluorescence; Hepatitis C virus NS3 helicase; NS3 helicase DNA unwinding; inhibition, % at 10.9 µM; 290,000 compounds, 0.56% hits; AID 1800, 2009;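 active = inhibition above the mean of all tested compounds plus 3 SD, set per campaign, cut at about 35% in these data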;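 note: 0% = DMSO wells and 100% = thioflavine S control wells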
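System: NS3 helicase fragment of HCV / Schedule: 1 h at 25 °C / Control set: DMSO alone as 0% and 110 µM thioflavine S as 100% / Reagent: Cy5/quencher beacon DNA duplex and ATP to start / Technique: Cy5 fluorescence / Replication: singlicate / Evaluation: % inhibition of end-to-start signal ratio versus controls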
EBNA-1 inh = EBNA-1 DNA-binding inhibitors, primary screen, biochemical, fluorescence polarization; 300,000 compounds, 0.34% hits; inhibition, % at 14.8 µM; in the data active = inhibition above about 28%
DNA FID counter = compounds displacing fluorescent DNA intercalator, primary screen, artefact control for HCV NS3 helicase inhibitor project, biochemical, FID fluorescence. DNA fluorescent intercalator displacement. AID 1845, 2009. inhibition, % at 7.9 µM. 290,000 compounds, 0.17% hits; in the data active = inhibition above about 37%;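 note: 0% = vehicle and 100% = reference compound; higher means more ethidium bromide displaced from hairpin DNA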
Starred values were filed as active, the others as inactive; . = no result shown.

SMILES | GPR7 antagonist | ZTA DNA inh | NS3 helicase inh | EBNA-1 inh | DNA FID counter
CC(=O)c1c(C)[nH]c(C(=O)COc2cc(C)ccc2C(C)C)c1C | 25* | 1 | 10 | -5 | -12
CCOC(=O)N1CCN(c2cc(NCCC(=O)O)c3c4c(onc24)-c2ccccc2C3=O)CC1 | -16 | 177* | 36* | 118* | -23
Cc1ccc2c(c1)c1c(n2CCc2ccc(C)nc2)CCN(C)C1 | . | -3 | . | . | .
Cc1cc(C(=O)CSc2nc3ccccc3[nH]2)c(C)n1CC1CCCO1 (stereo unspecified) | 27* | -1 | 4 | 1 | -23
CC1CCC(C(C)C)C(OC(=O)C[n+]2cc(-c3ccc(Cl)cc3)n3c2CCCCC3)C1 (stereo unspecified) | 59* | 2 | -65 | -19 | 29
O=S(=O)(/C(=C/c1ccc(C(F)(F)F)cc1)c1nc2ccccc2[nH]1)c1ccccc1 | 26* | 11 | 3 | 4 | -4
CCOc1ccc(CNc2ccc(N3CCCC3)cc2)cc1 | -7 | 86* | 13 | 79* | -2
CCOC(=O)CS(=O)(=O)c1nc(-c2ccc(F)cc2)cc(C(F)(F)F)n1 | -3 | 0 | 4 | -14 | -11
Cc1cc(C)cc(NC(=O)/C(C#N)=C/c2cn(CC(=O)NCc3ccco3)c3ccccc23)c1 | -4 | 19 | 2 | 40* | -3
CCOc1ccc(Nc2nc(NCC3CCCO3)c3ccccc3n2)cc1 (stereo unspecified) | 9 | 17 | -63 | -4 | 39*
COc1ccc(N(CC(=O)N/N=C/c2ccc(N(C)C)cc2)S(=O)(=O)c2ccccc2)cc1 | -23 | 12 | -14 | -16 | -27
COc1ccc2nc(C)cc(Nc3ccc(N4CCN(C)CC4)cc3)c2c1 | -14 | 4 | 31 | -1 | 84*
Cc1ccc(NCc2nnc(SCC(N)=O)o2)c(C)c1 | -1 | -7 | 3 | 8 | -2
CC(/C=C1\SC(=O)N(CC(=O)Nc2cccc(O)c2)C1=O)=C\c1ccccc1 | -6 | 18 | -22 | -1 | 13
CC1(c2ccc(OC(F)F)cc2)NC(=O)N(CC(=O)Nc2ccc(S(N)(=O)=O)cc2)C1=O (stereo unspecified) | -9 | 13 | 2 | 9 | 2
CCc1cccc(CC)c1NC(=O)Cn1c(-c2ccccc2Cl)nc2ccccc21 | 18* | 5 | 1 | 18 | 0
Cc1ccc(Nc2nc(NCc3ccco3)c3ccccc3n2)cc1 | 34* | -1 | -62 | -4 | 20
COc1ccc(C(=O)N2CCN(c3ccc(C)c(C)c3)CC2)cc1OC | 20* | 23 | -4 | 7 | -27
Cc1ccccc1SCC(=O)Nc1cc(C(F)(F)F)ccc1N1CCOCC1 | . | -8 | . | -13 | .
CC(C)N(C(=O)COC(=O)c1cccc(N(C)C)c1)c1ccccc1 | -3 | -7 | 13 | -7 | -39
CCCn1c(=O)c2ccccc2n2c(SCC(=O)NCc3cccs3)nnc12 | 18* | 2 | 1 | -4 | -11
Cc1ccc(NC(=O)N(Cc2ccco2)Cc2cc3cc(C)cc(C)c3nc2Cl)cc1 | -8 | . | -4 | . | -9
COc1ccc(CN(C)C(C)C(=O)Nc2ccc(S(=O)(=O)N3CCCCC3)cc2)cc1F (stereo unspecified) | . | 14 | . | . | .
O=C(Nc1ccc(Oc2cccnc2)nc1)c1ccc(C(F)(F)F)cc1 | 20* | -2 | 11 | 2 | -17
COc1ccc(Nc2cc(C(=O)NCCCN3CCOCC3)c3ccccc3n2)cc1 | -6 | 1 | -19 | -6 | 18
SMILES | GPR7 antagonist | ZTA DNA inh | NS3 helicase inh | EBNA-1 inh | DNA FID counter
O=C(COc1ccccc1[N+](=O)[O-])N(Cc1ccco1)C1CCS(=O)(=O)C1 (stereo unspecified) | -6 | 11 | 3 | -6 | -6
Cc1ccc(NC(=O)CSc2nc3ccccc3c(=O)n2CCCN2CCCCC2)cc1Cl | 25* | 7 | -72 | -11 | 35
CCOC(=O)c1cc2c(C)n(-c3ccc(OCC)cc3)c(C)c2cc(C(=O)OCC)c1=O | -12 | -9 | 4 | 4 | -19
COC(=O)CCS(=O)(=O)c1nc(-c2ccccc2)cc(C(F)(F)F)n1 | 15 | 7 | -1 | 5 | -7
O=C(Nc1ccc(S(=O)(=O)N2CCOCC2)cc1)c1cc(-c2cc(Cl)ccc2O)n[nH]1 | 20* | 13 | 22 | 4 | 10
COc1ccccc1CNC(=O)C12CC3CC(CC(C3)C1)C2 | 23 | -1 | 33 | -12 | -29
CC(=O)c1ccc(OCCCCOc2ccc(C(C)=O)cc2)cc1 | 21 | -18 | -4 | -3 | -6
Cc1ccc(S(=O)(=O)N(C)C)cc1NC(=S)Nc1cccc2ccccc12 | 46* | -1 | 20 | -16 | 13

Compound activity deposited in PubChem BioAssay by The Scripps Research Institute Molecular Screening Center.
